# Measured values: ChEMBL document CHEMBL5380865, “Linearization of the Brevicidine and Laterocidine Lipopeptides Yields Analogues That Retain Full Antibacterial Activity” (J Med Chem, 2023)
# *1 amine or outer side, *2 acyl side, *3 side chain or, on linkers, in order; H or OH if unused. Where a SMILES comes first, the peptide text is derived from it. [ ]: non-standard residue; d: D form. The star is where a group is joined. ξ: configuration not given here. X1 = C[C@@H](N=[N+]=[N-])[C@H](N[*:1])C(=O)[*:2]; Octanoyl(7-Me) = CC(C)CCCCCC(=O)*; Hexanoyl(4ξ-Me) = CCC(C)CCC(=O)*; dOrn = NCCC[C@@H](N)C(=O)O; Orn = NCCC[C@H](N)C(=O)O
# Columns and labels:
# Escherichia coli [1] = test: Antibacterial activity Escherichia coli ATCC 25922 assessed as inhibition of visible bacterial growth incubated for 18 hrs by microbroth dilution assay; assay type: functional
# Outline: (§1)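 CLSI broth microdilution. Strains streaked from glycerol stocks onto blood agar (16 h, 37 °C); single colonies grown in TSB at 37 °C, 220 rpm, to OD600 about 0.5. Diluted in MHB to 2 × 10^5 CFU/mL and mixed 1:1 with compounds serially diluted in MHB from DMSO stocks (colistin from water stocks), polypropylene plates. Sealed, 18 h at 37 °C, 600 rpm. MIC taken as lowest concentration preventing visible growth, three technical replicates.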
# Klebsiella pneumoniae = test: Antibacterial activity Klebsiella pneumoniae ATCC 13883 assessed as inhibition of visible bacterial growth incubated for 18 hrs by microbroth dilution assay; assay type: functional; outline: as §1
# Acinetobacter baumannii = test: Antibacterial activity Acinetobacter baumannii ATCC 17961 assessed as inhibition of visible bacterial growth incubated for 18 hrs by microbroth dilution assay; assay type: functional; outline: as §1
# Pseudomonas aeruginosa = test: Antibacterial activity Pseudomonas aeruginosa PAO1 assessed as inhibition of visible bacterial growth incubated for 18 hrs by microbroth dilution assay; assay type: functional
# Outline: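 CLSI broth microdilution. Colonies from blood agar (16 h, 37 °C) grown in TSB at 37 °C, 220 rpm, to OD600 about 0.5, then diluted in MHB to 2 × 10^5 CFU/mL. Added to DMSO-stock compounds serially diluted in MHB in polypropylene plates. Sealed, 18 h at 37 °C, 600 rpm. MIC = lowest concentration with no visible growth; three technical replicates.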
# Staphylococcus aureus = test: Antibacterial activity Staphylococcus aureus USA300 assessed as inhibition of visible bacterial growth incubated for 18 hrs by microbroth dilution assay; assay type: functional; outline: as §1
# Escherichia coli [2] = test: Antibacterial activity Escherichia coli MCR-1 assessed as inhibition of visible bacterial growth incubated for 18 hrs by microbroth dilution assay; assay type: functional
# Outline: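 Colistin-resistant E. coli 25922 carrying MCR-1, grown from glycerol stock in kanamycin-supplemented TSB for 16 h at 37 °C, 220 rpm. Diluted 100-fold in kanamycin-supplemented TSB and grown to OD600 about 0.5, then diluted in MHB to 2 × 10^5 CFU/mL. Combined 1:1 with MHB serial dilutions of compounds. Sealed, 18 h at 37 °C, 600 rpm; lowest concentration without visible growth, triplicate technical replicates.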
# [3] = Hemolytic activity in sheep red blood cell assessed as hemolysis at 1 to 128 ug/ml incubated for 1 hrs relative to control; assay type: toxicity, cell-based, Ovis aries, Erythrocyte; conditions: sheep red blood cells (erythrocytes), at 1 to 128 µg/mL, dose 1-128 µg/ml, read-out: Activity
# Outline: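 Defibrinated sheep erythrocytes washed five times in PBS with 0.002% Tween20 and normalized so the Triton control reads 2.5–3.0 at 415 nm. Mixed 1:1 with compound serial dilutions (128–1 μg/mL) and incubated 1 h at 37 °C, 500 rpm. Supernatant A415 is background-corrected with buffer and expressed as percent of 0.1% Triton X-100 (final). Run in triplicate.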
Compound,MIC (Escherichia coli [1]),MIC (Klebsiella pneumoniae),MIC (Acinetobacter baumannii),MIC (Pseudomonas aeruginosa),MIC (Staphylococcus aureus),MIC (Escherichia coli [2]),hemolysis at 1 h [3]
CCC(C)CCC(=O)N[C@H](CC(N)=O)C(=O)N[C@H](Cc1ccc(O)cc1)C(=O)N[C@H](Cc1c[nH]c2ccccc12)C(=O)N[C@H](CCCN)C(=O)N[C@@H](CCCN)C(=O)NCC(=O)N[C@H](CCCN)C(=O)N[C@@H](Cc1c[nH]c2ccccc12)C(=O)N[C@H](C(=O)N[C@H](C(=O)NCC(=O)N[C@@H](C)C(N)=O)[C@@H](C)CC)[C@@H](C)O (stereo partly drawn) ({Hexanoyl(4ξ-Me)}-[dN][dY][dW][dOrn][Orn]G[dOrn]WTIGA-NH2),8 µg/mL,8 µg/mL,4 µg/mL,8 µg/mL,> 32 µg/mL,8 µg/mL,
CC[C@H](C)[C@H](NC(=O)[C@@H](NC(=O)[C@H](Cc1c[nH]c2ccccc12)NC(=O)[C@@H](CCCN)NC(=O)CNC(=O)[C@H](CCCN)NC(=O)[C@@H](CCCN)NC(=O)[C@@H](Cc1c[nH]c2ccccc12)NC(=O)[C@@H](Cc1ccc(O)cc1)NC(=O)[C@@H](CO)NC(=O)CCCCCC(C)C)[C@@H](C)N=[N+]=[N-])C(=O)N[C@@H](CC(N)=O)C(=O)NCC(=O)NCC(N)=O ({Octanoyl(7-Me)}-[dS][dY][dW][dOrn][Orn]G[dOrn]W[X1]INGG-NH2),4 µg/mL,4 µg/mL,2 µg/mL,4 µg/mL,> 32 µg/mL,4 µg/mL,< 0.1%
